pKi: −log10 of the molar value.

Sequence of Melanocortin receptor 4 (P32245 whole entry): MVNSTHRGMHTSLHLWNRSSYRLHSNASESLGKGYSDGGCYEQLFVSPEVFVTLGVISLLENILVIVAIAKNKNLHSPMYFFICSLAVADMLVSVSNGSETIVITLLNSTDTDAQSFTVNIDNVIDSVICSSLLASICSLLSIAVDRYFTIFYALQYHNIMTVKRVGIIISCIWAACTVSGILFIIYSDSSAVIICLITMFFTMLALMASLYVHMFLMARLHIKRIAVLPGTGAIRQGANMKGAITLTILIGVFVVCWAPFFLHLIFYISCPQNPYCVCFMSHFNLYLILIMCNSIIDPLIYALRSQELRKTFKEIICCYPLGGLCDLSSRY

In the test the target is Melanocortin receptor 4 (Homo sapiens, UniProt P32245). As to the kind of experiment: Inhibition of [125I]NDP-alpha-MSH binding to human MC4R transfected in HEK293 cells. It counts as cell-based. The procedure, abridged:
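Competition binding against ¹²⁵I-NDP-α-MSH on HEK293 cells stably expressing human MC4 receptor; affinity taken from inhibition of radioligand binding. Each value is the mean of at least two determinations, with the binding assay's average error given as 15%.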
What is called pKi is the negative decadic logarithm of the Ki, by convention in mol/L. Lower therefore signals a high Ki. Compound `CC(C)CC(C1CCCCC1)N1CCN(C(=O)[C@@H](Cc2ccc(Cl)cc2)NC(=O)CC2Cc3ccccc3N2)CC1` (some centres not stated) gave a pKi of 7.27.
In the case of `CCN(CC)C(=O)C(C1CCCCC1)N1CCN(C(=O)[C@@H](Cc2ccc(Cl)cc2)NC(=O)CC2Cc3ccccc3N2)CC1` (some centres not stated), the negative-log Ki (pKi) was 6.83.
In the case of `CS(=O)(=O)NCC(C1CCCCC1)N1CCN(C(=O)[C@@H](Cc2ccc(Cl)cc2)NC(=O)CC2Cc3ccccc3N2)CC1` (some centres not stated) it was 7.59.
`CCN(CC)CC(CC1CCCCC1)N1CCN(C(=O)[C@@H](Cc2ccc(Cl)cc2)NC(=O)[C@H]2Cc3ccccc3CN2)CC1` (some centres not stated) gave a pKi of 7.89. Against the preceding compound, the pKi is 0.30 log units higher.
The value for `O=C(CC1Cc2ccccc2N1)N[C@H](Cc1ccc(Cl)cc1)C(=O)N1CCN(C(C2CCCCC2)C2CCCCC2)CC1` (some centres not stated) was 7.46.
In the case of `CCN(CC)CC1(N2CCN(C(=O)[C@@H](Cc3ccc(Cl)cc3)NC(=O)[C@H]3Cc4ccccc4CN3)CC2)CCCC1` it was 7.15.
For `O=C(CC1Cc2ccccc2N1)N[C@H](Cc1ccc(Cl)cc1)C(=O)N1CCN(C(CC2CCCCC2)CN2CCOCC2)CC1` (some centres not stated), the pKi is 8.00.
`CCN(CC)CC(CC1CCCCC1)N1CCN(C(=O)[C@@H](Cc2ccc(Cl)cc2)NC(=O)CC2Cc3ccccc3N2)CC1` (some centres not stated): the pKi was 8.30.
Turning to `CCN(CC)CC(c1ccccc1F)N1CCN(C(=O)[C@@H](Cc2ccc(Cl)cc2)NC(=O)[C@H]2Cc3ccccc3CN2)CC1` (some centres not stated), the pKi was 7.70. This pKi is 0.60 log units lower than that of the compound before.
In the case of `O=C(CC1Cc2ccccc2N1)N[C@H](Cc1ccc(Cl)cc1)C(=O)N1CCN(C(CC2CCCCC2)CC2CCCCC2)CC1` (some centres not stated) it was 6.49; in that of `CC(C)CC(CC(C)C)N1CCN(C(=O)[C@@H](Cc2ccc(Cl)cc2)NC(=O)CC2Cc3ccccc3N2)CC1` (some centres not stated), 7.74; in that of `CCN(CC)CC(C1CCCC1)N1CCN(C(=O)[C@@H](Cc2ccc(Cl)cc2)NC(=O)[C@H]2Cc3ccccc3CN2)CC1` (some centres not stated), 8.40.
For the compound `CCN(CC)CC(C1CCCCCC1)N1CCN(C(=O)[C@@H](Cc2ccc(Cl)cc2)NC(=O)[C@H]2Cc3ccccc3CN2)CC1` (some centres not stated), the pKi is 7.89.
Consider `CCN(CC)CC(C1CCCCC1)N1CCN(C(=O)[C@@H](Cc2ccc(Cl)cc2)NC(=O)[C@H]2Cc3ccccc3CN2)CC1` (some centres not stated), for which the pKi was 8.40. This pKi is 0.51 log units higher than that of the compound before.
Turning to `CCN(CC)CC(C)N1CCN(C(=O)[C@@H](Cc2ccc(Cl)cc2)NC(=O)[C@H]2Cc3ccccc3CN2)CC1` (some centres not stated), the pKi was 5.47.
`CCN(CC(C1CCCCC1)N1CCN(C(=O)[C@@H](Cc2ccc(Cl)cc2)NC(=O)n2cc3ccccc3c2)CC1)S(C)(=O)=O` (some centres not stated) showed a pKi of 8.15.
Consider `CCN(CC)CC(C1CCCCC1)N1CCN(C(=O)[C@@H](Cc2ccc(Cl)cc2)NC(=O)CC2Cc3ccccc3N2)CC1` (stereo in doubt; 28), for which the pKi is 8.52.
In the case of `CCN(CC)CC(C1CCCCC1)N1CCN(C(=O)[C@@H](Cc2ccc(Cl)cc2)NC(=O)CC2Cc3ccccc3N2)CC1` (stereo in doubt; 28a) it was 8.52; in that of `CCN(CC)CC(C1CCCCC1)N1CCN(C(=O)[C@@H](Cc2ccc(Cl)cc2)NC(=O)CC2Cc3ccccc3N2)CC1` (stereo in doubt; 28b), 8.30; in that of `CCN(CC(C1CCCCC1)N1CCN(C(=O)[C@@H](Cc2ccc(Cl)cc2)NC(=O)CC2Cc3ccccc3N2)CC1)S(C)(=O)=O` (stereo in doubt; 34), 8.52.
The value for `CCN(CC(C1CCCCC1)N1CCN(C(=O)[C@@H](Cc2ccc(Cl)cc2)NC(=O)CC2Cc3ccccc3N2)CC1)S(C)(=O)=O` (stereo in doubt; 34a) was 8.22; that for `CCN(CC(C1CCCCC1)N1CCN(C(=O)[C@@H](Cc2ccc(Cl)cc2)NC(=O)CC2Cc3ccccc3N2)CC1)C(C)=O` (stereo in doubt; 35) was 8.10.
Regarding `CCN(CC(C1CCCCC1)N1CCN(C(=O)[C@@H](Cc2ccc(Cl)cc2)NC(=O)CC2Cc3ccccc3N2)CC1)C(C)=O` (stereo in doubt; 35a), the pKi is 8.70.
The value for `CCN(CC(C1CCCCC1)N1CCN(C(=O)[C@@H](Cc2ccc(Cl)cc2)NC(=O)CC2Cc3ccccc3N2)CC1)C(C)=O` (stereo in doubt; 35b) was 8.52; that for `O=C(CC1Cc2ccccc2N1)N[C@H](Cc1ccc(Cl)cc1)C(=O)N1CCN(C(CN2C(=O)CCC2=O)C2CCCCC2)CC1` (stereo in doubt; 36) was 8.00; that for `O=C(CC1Cc2ccccc2N1)N[C@H](Cc1ccc(Cl)cc1)C(=O)N1CCN(C(CN2C(=O)CCC2=O)C2CCCCC2)CC1` (stereo in doubt; 36a) was 8.00.
`O=C(CC1Cc2ccccc2N1)N[C@H](Cc1ccc(Cl)cc1)C(=O)N1CCN(C(CN2C(=O)CCC2=O)C2CCCCC2)CC1` (stereo in doubt; 36b) gave a pKi of 7.74.

The values are drawn from ChEMBL document CHEMBL1138091, “Privileged structure based ligands for melanocortin-4 receptors--aliphatic piperazine derivatives” (Bioorg Med Chem Lett, 2006).
